Assay [1] concerns Rattus norvegicus. The assay is described as follows: Hypoglycemic activity in STZ-treated Wistar rat diabetic model at 75.8 mg/kg, ip after 10 mins treated with 1 g/kg, ip glucose. It is filed as functional, organism-based. Also on record: dose 75.8 mg/kg. Summed up: (§1)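 Male Wistar rats (250–300 g) made diabetic with streptozotocin 50 mg/kg ip (fasting glycemia 100–150 mg/dl at day 4), fasted 24 h, then dosed ip. Glucose 1 g/kg ip was given 10 min later. Blood glucose was read by tail puncture with a glucometer at 0, 15, 30, 45, 60, 90 and 120 min, and AUC was calculated. Vehicle normoglycemic rats served as reference.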

Assay [2] relates to Rattus norvegicus. The assay is described as follows: Cardio-protective anti-ischemic activity in STZ-treated Wistar rat heart assessed as reduction in ischemic area at 18.2 mg/kg, ip for 7 days followed by treatment hearts submitted to 30 mins ischemia measured after 120 mins of reperfusion. It counts as functional, organism-based. Set-up: dose 18.2 mg/kg. Summed up:
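STZ-diabetic male Wistar rats (50 mg/kg ip; fasting glycemia 100–150 mg/dl) dosed ip daily for 7 days from day 11, with vehicle normoglycemic rats as reference. Langendorff hearts: 30 min equilibration, 30 min ischemia, 120 min reperfusion. Then 2 mm left-ventricle slices were stained with triphenyltetrazolium chloride, and damaged area was measured by planimetry as % of whole area. Mean ± SEM.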

For assay [3], the system named is Rattus norvegicus. Nature of the assay: Cardio-protective anti-ischemic activity in STZ-treated Wistar rat heart assessed as recovery of functional parameter at 18.2 mg/kg, ip for 7 days followed by treatment hearts submitted to 30 mins ischemia measured after 120 mins of reperfusion. It is filed as organism-based. Set-up: dose 18.2 mg/kg. Summed up:
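Male Wistar rats (250–300 g) given streptozotocin 50 mg/kg ip; those with fasting glycemia 100–150 mg/dl at day 4 were used. From day 11, daily ip dosing for 7 days, with vehicle-treated normoglycemic rats as reference. Hearts were taken under heparin and pentobarbital, Langendorff-perfused, equilibrated 30 min, then 30 min ischemia and 120 min reperfusion. Read-out: RPP recovery %, mean ± SEM.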

The test system of assay [4] is Aorta. The assay is described as follows: Maximal vasorelaxant activity in Wistar rat endothelium-denuded aortic ring assessed as reduction of KCl-induced contraction at 30 uM relative to control. It is filed as functional. Summed up: (§2)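 Rat aortic rings were pre-contracted with KCl 30 mM and exposed to cumulative test concentrations. Potency: pIC50, the negative log of the concentration halving KCl-induced tone. Efficacy: Emax, the maximal relaxation at the highest concentration tested. Both given as mean ± SEM.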

Assay [5] deals with Aorta. Nature of the assay: Vasorelaxant activity in Wistar rat endothelium-denuded aortic ring assessed as reduction of KCl-induced contraction. It counts as functional, tissue-based. Summed up: as §2
Assay [6] relates to Rattus norvegicus. Nature of the assay: Hypoglycemic activity in STZ-treated Wistar rat diabetic model at 50 mg/kg, ip after 10 mins treated with 1 g/kg, ip glucose. Set-up: dose 50 mg/kg. It is filed as functional, organism-based. Summed up: as §1

Results on eight compounds are retold here after ChEMBL document CHEMBL3397023, “Synthesis and evaluation of multi-functional NO-donor/insulin-secretagogue derivatives for the treatment of type II diabetes and its cardiovascular complications” (Bioorg Med Chem, 2015).

What is called Emax is the size of the effect at its maximum, as opposed to the concentration needed. By IC50 is commonly meant the point on the concentration scale where inhibition reaches its midpoint.

The source made the active and inactive calls. No cut-off for these calls is given here.

On to `CC(C)[C@H]1CC[C@H](C(=O)N[C@H](Cc2ccccc2)C(=O)OCc2ccc(CO[N+](=O)[O-])cc2)CC1`, for which the result with Rattus norvegicus [1], in the assay with Rattus norvegicus [2] and with Rattus norvegicus [3] was Active. Besides, in the assay with Aorta [4], the maximal response (Emax) at 30 µM was determined as 93%. Besides, in the assay on Aorta [5], the half-inhibitory concentration (IC50) was 5.01 µM.

Consider `CCOc1cc(CC(=O)N[C@@H](CC(C)C)c2ccccc2N2CCCCC2)ccc1C(=O)OCc1ccc(C(C)O[N+](=O)[O-])cc1` (stereo partly specified), for which, in the assay on Aorta [4], the Emax at 30 µM is 84%. The IC50 with Aorta [5] is 5.01 µM.

Regarding `CC(C)[C@H]1CC[C@H](C(=O)N[C@H](Cc2ccccc2)C(=O)OCc2cccc(CO[N+](=O)[O-])c2)CC1`, in the assay with Aorta [4], the maximal response (Emax) at 30 µM amounted to 45%.

Regarding `CCOc1cc(CC(=O)N[C@@H](CC(C)C)c2ccccc2N2CCCCC2)ccc1C(=O)OCc1ccc(CO[N+](=O)[O-])cc1`, in the assay on Aorta [4], the maximum response (Emax) at 30 µM stood at 94%. The 50% inhibitory concentration (IC50) with Aorta [5] was 8.13 µM.

For the compound `CCOc1cc(CC(=O)N[C@@H](CC(C)C)c2ccccc2N2CCCCC2)ccc1C(=O)OCc1cccc(C(C)O[N+](=O)[O-])c1` (stereo partly specified), the maximum response (Emax) at 30 µM with Aorta [4] stood at 26%.

Regarding `CCOc1cc(CC(=O)N[C@@H](CC(C)C)c2ccccc2N2CCCCC2)ccc1C(=O)OCc1cccc(CO[N+](=O)[O-])c1`, the Emax at 30 µM with Aorta [4] worked out at 79%. The 50% inhibitory concentration (IC50) with Aorta [5] is 13.2 µM.

On to `CC(O[N+](=O)[O-])c1ccc(COC(=O)[C@@H](Cc2ccccc2)NC(=O)[C@H]2CC[C@H](C(C)C)CC2)cc1` (stereo partly specified), for which the Emax at 30 µM in the assay on Aorta [4] was 58%. Further, the IC50 in the assay with Aorta [5] was 23.4 µM.

Turning to `CC(C)[C@H]1CC[C@H](C(=O)N[C@H](Cc2ccccc2)C(=O)O)CC1`, the result in the assay on Rattus norvegicus [6] was Active.
